According to article PMC2901243 (Nuclear medicine and biology, 2010):

Molecular target: SSTR2 (Rattus norvegicus, UniProt P30680)
Format: binding
Conditions: Re-cyclized analogues, in vitro, AR42J cells
Summary of the method: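 Trypsinized rat AR42J pancreatic carcinoma cells, 2 × 10⁶/well in RPMI 1640, were incubated 2 h at 37 °C (5% CO₂) with HPLC-purified ¹¹¹In-DOTA-TIDE (0.2 μCi/well) and test compound at 10⁻⁴ to 10⁻¹³ M, in triplicate. Cells were pelleted, washed three times with 4 °C medium, and counted for γ radioactivity. IC₅₀ was taken from sigmoidal fits of % bound tracer vs log concentration.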

Chain of SSTR2 (P30680 whole entry): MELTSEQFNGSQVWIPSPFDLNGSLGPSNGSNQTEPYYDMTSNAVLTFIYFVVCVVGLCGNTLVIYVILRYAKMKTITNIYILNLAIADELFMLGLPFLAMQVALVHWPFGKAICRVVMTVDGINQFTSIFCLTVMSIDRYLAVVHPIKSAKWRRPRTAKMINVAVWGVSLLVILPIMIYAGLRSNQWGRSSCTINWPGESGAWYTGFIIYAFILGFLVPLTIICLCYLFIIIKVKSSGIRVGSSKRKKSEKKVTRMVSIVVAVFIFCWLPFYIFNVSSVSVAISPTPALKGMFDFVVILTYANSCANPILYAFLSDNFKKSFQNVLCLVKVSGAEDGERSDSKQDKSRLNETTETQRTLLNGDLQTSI

- affinity toward somatostatin subtype 2 receptors (in words): moderate affinity
Substance: Ac-Cys-Cys-Tyr-DTrp-Lys-Thr-Cys-Thr(OH) [analogue 4]
